This is an account of results in ChEMBL document CHEMBL2311350, “Discovery of a novel phenylethyl benzamide glucokinase activator for the treatment of type 2 diabetes mellitus” (Bioorg Med Chem Lett, 2013).

The structures appear in SMILES notation. Where only a bound is given, the exact number is not on record here.

As usually defined, the bioavailability is the share of a dose that reaches the circulation, judged against a reference dose that is usually intravenous. A word on the Vd: it is the apparent volume that relates the amount in the body to the concentration in plasma or blood. As a reminder, the clearance is the rate of elimination divided by the concentration. What is called EC50 is the midpoint of the concentration-response curve.

Series [1] can be described thus: Bioavailability in dog. The format is ADME, organism-based, Canis lupus familiaris. The settings on record: in vivo. A digest of the protocol: (§1)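 Pharmacokinetics in mice and dogs after a single intravenous dose and a single oral dose. Clearance, volume of distribution, elimination half-life and oral bioavailability (F) were derived.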
Series [2] can be described thus: Bioavailability in mouse. The series is classed as ADME, organism-based. To be noted: in vivo. A digest of the protocol:
as §1

Series [3] in a line: Elimination half life in mouse. The settings on record: in vivo, read-out: beta t1/2 (converted). The series is classed as ADME, organism-based. In short, it runs like this:
as §1

Series [4] is described as follows: Elimination half life in dog. The series is classed as ADME, organism-based, Canis lupus familiaris. To be noted: in vivo, read-out: beta t1/2 (converted). A digest of the protocol:
as §1

Series [5] in a line: Volume of distribution in mouse. To be noted: in vivo. The format is ADME, organism-based. A digest of the protocol:
as §1

Series [6] is described as follows: Volume of distribution in dog. The series is classed as ADME, organism-based, Canis lupus familiaris. To be noted: in vivo. A digest of the protocol: as §1
The nature of series [7]: Clearance in dog. The format is ADME, organism-based, Canis lupus familiaris. The settings on record: in vivo. A digest of the protocol:
as §1

Series [8] is described as follows: Clearance in mouse. To be noted: in vivo. The format is ADME, organism-based. A digest of the protocol: as §1
A further series deals with Cytochrome P450 3A4 (Homo sapiens, UniProt P08684). As to the kind of experiment: Inhibition of CYP3A4 (unknown origin) at 25 to 50 uM. The series is classed as ADME.
In the next series the target is Cytochrome P450 2D6 (Homo sapiens, UniProt P10635). As to the kind of experiment: Inhibition of CYP2D6 (unknown origin) at 25 to 50 uM. The series is classed as ADME.
Another series concerns the target Cytochrome P450 2C19 (Homo sapiens, UniProt P33261). As to the kind of experiment: Inhibition of CYP2C19 (unknown origin) at 25 to 50 uM. The series is classed as ADME.
A further series has as its target Cytochrome P450 2C9 (Homo sapiens, UniProt P11712). As to the kind of experiment: Inhibition of CYP2C9 (unknown origin) at 25 to 50 uM. The series is classed as ADME.
Another series has as its target T1, Cytochrome P450 1A2 (Homo sapiens, UniProt P05177).
T1 sequence (P05177 whole entry): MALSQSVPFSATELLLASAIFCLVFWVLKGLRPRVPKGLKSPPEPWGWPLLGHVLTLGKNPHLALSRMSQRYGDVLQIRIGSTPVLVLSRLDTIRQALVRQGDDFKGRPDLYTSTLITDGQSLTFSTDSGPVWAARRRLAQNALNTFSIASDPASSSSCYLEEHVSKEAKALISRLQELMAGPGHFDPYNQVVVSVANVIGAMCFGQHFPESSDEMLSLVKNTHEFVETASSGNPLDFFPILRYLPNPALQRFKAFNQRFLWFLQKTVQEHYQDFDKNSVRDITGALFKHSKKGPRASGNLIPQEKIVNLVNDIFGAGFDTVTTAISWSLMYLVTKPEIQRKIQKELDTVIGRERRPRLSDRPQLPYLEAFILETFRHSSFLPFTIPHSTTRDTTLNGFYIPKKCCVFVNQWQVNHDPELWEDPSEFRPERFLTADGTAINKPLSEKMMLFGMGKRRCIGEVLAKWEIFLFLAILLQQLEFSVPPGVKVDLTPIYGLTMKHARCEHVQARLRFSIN
Put plainly: Inhibition of CYP1A2 (unknown origin) at 25 to 50 uM. The series is classed as ADME.

Series [9] in a line: Metabolic stability in human liver microsomes assessed as compound remaining after 60 mins. The series is classed as ADME, Microsome. To be noted: read-out: Stability. In short, it runs like this: (§2)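 Compound incubated for 1 h with mouse, dog or human liver microsomes. Percent of parent compound remaining was measured.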
Series [10] can be described thus: Metabolic stability in mouse liver microsomes assessed as compound remaining after 60 mins. The series is classed as ADME, Microsome. To be noted: read-out: Stability. In short, it runs like this: as §2
A general note: Liver microsomes are vesicles of endoplasmic reticulum, rich in cytochrome P450 enzymes.

Series [11] is described as follows: Metabolic stability in dog liver microsomes assessed as compound remaining after 60 mins. The series is classed as ADME, Canis lupus familiaris, Microsome. The settings on record: read-out: Stability. A digest of the protocol: as §2
For series [12], the species on record is Mus musculus. Put plainly: Toxicity in ob/ob mouse assessed as effect on body weight. The format is organism-based. The settings on record: in vivo. In short, it runs like this: (§3)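 ob/ob mice dosed orally and repeatedly in a subchronic study. Blood glucose, serum lipids and body weight were monitored.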
Series [13] relates to Mus musculus. As to the kind of experiment: Toxicity in C57BL/J mouse assessed as hypoglycemic risk at 150 mg/kg. The format is organism-based. Also on record: dose 150 mg/kg. The settings on record: in vivo. A digest of the protocol: (§4)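 C57BL/J6 mice given oral dosing followed by an oral glucose tolerance test. Plasma glucose was tracked over time and glucose AUC reduction calculated. Several doses were tested, including 50 and 150 mg/kg. Hypoglycemia risk was judged from the glucose profiles.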

Series [14] concerns Mus musculus. Put plainly: Increase in oral glucose tolerance in C57BL/J mouse assessed as reduction in glucose area under curve at 50 mg/kg by OGTT. More on the design: scale not given: the % may be the effect or the level left. The series is classed as functional. A digest of the protocol: as §4
Series [15] addresses T2, Hexokinase-4 (Homo sapiens, UniProt P35557).
T2 sequence (P35557 whole entry): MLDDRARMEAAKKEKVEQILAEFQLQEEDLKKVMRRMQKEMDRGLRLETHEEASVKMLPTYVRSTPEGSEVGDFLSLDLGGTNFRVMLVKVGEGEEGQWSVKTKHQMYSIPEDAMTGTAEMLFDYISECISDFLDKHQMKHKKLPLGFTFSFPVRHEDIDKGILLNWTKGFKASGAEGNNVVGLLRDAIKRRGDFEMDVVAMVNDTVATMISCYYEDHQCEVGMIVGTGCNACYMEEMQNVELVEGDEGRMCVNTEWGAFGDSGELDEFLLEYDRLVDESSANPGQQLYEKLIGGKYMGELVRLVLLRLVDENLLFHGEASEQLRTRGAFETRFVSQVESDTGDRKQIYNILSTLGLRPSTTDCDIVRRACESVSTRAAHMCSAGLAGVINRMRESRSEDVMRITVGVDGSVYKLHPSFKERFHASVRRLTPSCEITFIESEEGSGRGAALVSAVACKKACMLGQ
Put plainly: Induction of human hepatic glucokinase activity at 5 mM glucose concentration. A digest of the protocol:
(§5)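 Enzymatic assay with purified recombinant human pancreatic or liver glucokinase, read as fold increase in activity at 5.0 mM glucose. EC50 is the mean of at least duplicate runs. For the pancreatic enzyme, glucose S0.5 and Vmax were also determined.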

In series [16] the target is T2, Hexokinase-4. Put plainly: Induction of human pancreatic glucokinase activity at 5 mM glucose concentration. In short, it runs like this:
as §5

The species named for series [17] is Mus musculus. Put plainly: Toxicity in ob/ob mouse assessed as effect on serum lipid level. The format is organism-based. To be noted: in vivo. A digest of the protocol:
as §3

Series [18] relates to Mus musculus. As to the kind of experiment: Increase in oral glucose tolerance in C57BL/J mouse assessed as reduction in glucose area under curve at 300 mg/kg by OGTT. The format is functional. More on the design: scale not given: the % may be the effect or the level left.

Chain of Cytochrome P450 2C9 (P11712 whole entry): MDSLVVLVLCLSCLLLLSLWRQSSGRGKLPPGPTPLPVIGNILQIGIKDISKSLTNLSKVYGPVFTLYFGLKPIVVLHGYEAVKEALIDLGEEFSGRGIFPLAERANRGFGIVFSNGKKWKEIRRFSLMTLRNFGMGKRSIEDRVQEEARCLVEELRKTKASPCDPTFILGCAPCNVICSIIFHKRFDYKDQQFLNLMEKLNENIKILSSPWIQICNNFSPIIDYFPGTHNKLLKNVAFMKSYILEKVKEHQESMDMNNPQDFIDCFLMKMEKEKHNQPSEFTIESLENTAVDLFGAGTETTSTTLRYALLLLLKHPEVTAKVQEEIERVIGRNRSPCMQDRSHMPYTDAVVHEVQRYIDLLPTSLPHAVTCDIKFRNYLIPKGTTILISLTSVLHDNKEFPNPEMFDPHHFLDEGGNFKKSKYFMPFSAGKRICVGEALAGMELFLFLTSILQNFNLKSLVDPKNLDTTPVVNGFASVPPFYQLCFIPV
Chain of Cytochrome P450 2D6 (P10635 whole entry): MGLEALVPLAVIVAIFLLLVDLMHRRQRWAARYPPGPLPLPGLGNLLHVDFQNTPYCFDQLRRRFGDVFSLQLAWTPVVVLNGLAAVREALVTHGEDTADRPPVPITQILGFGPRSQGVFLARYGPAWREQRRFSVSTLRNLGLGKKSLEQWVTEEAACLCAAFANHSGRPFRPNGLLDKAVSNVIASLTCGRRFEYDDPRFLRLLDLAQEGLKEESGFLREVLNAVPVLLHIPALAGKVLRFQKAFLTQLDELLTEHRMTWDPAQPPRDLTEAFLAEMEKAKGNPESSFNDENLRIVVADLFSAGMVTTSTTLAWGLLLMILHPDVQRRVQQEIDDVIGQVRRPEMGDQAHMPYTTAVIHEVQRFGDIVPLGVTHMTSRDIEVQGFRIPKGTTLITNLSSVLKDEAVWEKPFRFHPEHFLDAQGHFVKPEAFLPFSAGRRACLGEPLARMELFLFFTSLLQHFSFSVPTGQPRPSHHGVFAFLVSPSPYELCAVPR
Chain of Cytochrome P450 3A4 (P08684 whole entry): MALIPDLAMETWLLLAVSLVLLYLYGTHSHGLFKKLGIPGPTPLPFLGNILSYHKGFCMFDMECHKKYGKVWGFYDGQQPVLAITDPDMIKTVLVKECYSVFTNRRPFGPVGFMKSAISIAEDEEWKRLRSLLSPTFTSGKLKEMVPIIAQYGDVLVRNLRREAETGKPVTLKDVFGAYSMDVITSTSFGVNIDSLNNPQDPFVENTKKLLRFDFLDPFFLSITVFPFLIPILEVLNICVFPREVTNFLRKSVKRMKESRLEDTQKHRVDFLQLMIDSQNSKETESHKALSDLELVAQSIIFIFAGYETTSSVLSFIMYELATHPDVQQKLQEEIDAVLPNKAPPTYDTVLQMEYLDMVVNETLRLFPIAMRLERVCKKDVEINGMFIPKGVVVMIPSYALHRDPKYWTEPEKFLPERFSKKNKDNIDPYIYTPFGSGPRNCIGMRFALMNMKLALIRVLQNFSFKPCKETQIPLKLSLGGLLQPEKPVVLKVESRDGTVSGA
Chain of Cytochrome P450 2C19 (P33261 whole entry): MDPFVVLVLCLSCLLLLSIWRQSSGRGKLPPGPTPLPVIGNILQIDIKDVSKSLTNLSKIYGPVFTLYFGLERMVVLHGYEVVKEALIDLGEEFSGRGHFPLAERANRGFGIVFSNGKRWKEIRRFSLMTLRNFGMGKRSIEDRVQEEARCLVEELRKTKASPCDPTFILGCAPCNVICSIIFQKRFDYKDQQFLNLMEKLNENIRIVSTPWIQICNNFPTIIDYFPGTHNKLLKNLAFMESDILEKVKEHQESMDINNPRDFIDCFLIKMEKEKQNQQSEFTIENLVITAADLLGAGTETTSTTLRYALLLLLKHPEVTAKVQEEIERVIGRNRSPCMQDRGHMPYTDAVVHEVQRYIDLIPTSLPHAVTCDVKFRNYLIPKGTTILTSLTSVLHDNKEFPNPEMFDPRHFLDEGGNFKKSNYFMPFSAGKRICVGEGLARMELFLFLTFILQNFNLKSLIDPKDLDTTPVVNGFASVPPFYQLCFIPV

In the case of `COC[C@H](C)Oc1cc(Oc2cc(F)cc(F)c2)cc(C(=O)Nc2ccc(C(=O)O)cn2)c1`, the bioavailability in series [1] was 100%.

With `COC[C@H](C)Oc1cc(CCc2c(F)cccc2F)cc(C(=O)Nc2ccc(C(=O)O)cn2)c1`, the values for the bioavailability in series [2] and in series [1] were 66% and 85%, respectively. The half-life in series [3] and in [4] was 2.6 h each time. The results for the Vd in [5] and in series [6] were 0.33 L/kg and 0.49 L/kg, respectively. For the same compound, the clearance in series [7] is 7.17 mL/min/kg; in [8], 2.5 mL/min/kg. The “inhibition (INH)” value against Cytochrome P450 3A4, against Cytochrome P450 2D6, at Cytochrome P450 2C19, against Cytochrome P450 2C9 and on Cytochrome P450 1A2 was “Not Active” in each case. Besides, the remaining at 1 h in [9], in series [10] and in [11] was more than 60% throughout. Moreover, the Activity result is on record as “Non-toxic” in the series filed under Mus musculus [12], “Toxic” in the series with Mus musculus [13], 29.6% in the series on Mus musculus [14] and “Non-toxic” in the series listed under Mus musculus [17]. The half-maximal effective concentration (EC50) at Hexokinase-4 [15] amounted to 0.085 µM; on Hexokinase-4 [16], 0.07 µM.

On to `COC[C@H](C)Oc1cc(/C=C/c2ccccc2[N+](=O)[O-])cc(C(=O)Nc2ccn(C)n2)c1`, for which the EC50 on Hexokinase-4 [16] came out at 0.283 µM.

For `COC[C@H](C)Oc1cc(/C=C/c2ccc([N+](=O)[O-])cc2)cc(C(=O)Nc2ccn(C)n2)c1`, the EC50 on Hexokinase-4 [16] is 0.852 µM.

Compound `COC[C@H](C)Oc1cc(/C=C/c2ccccc2F)cc(C(=O)Nc2ccn(C)n2)c1` gave an EC50 at Hexokinase-4 [16] of 0.08 µM.

As for `COC[C@H](C)Oc1cc(/C=C/c2ccc(F)cc2)cc(C(=O)Nc2ccn(C)n2)c1`, the midpoint of the response at Hexokinase-4 [16], the EC50, lay at 0.119 µM.

On Hexokinase-4 [16], `COC[C@H](C)Oc1cc(/C=C/c2ccc(F)cc2F)cc(C(=O)Nc2ccn(C)n2)c1` displayed an EC50 of 0.109 µM.

Turning to `COC[C@H](C)Oc1cc(/C=C/c2cc(F)ccc2F)cc(C(=O)Nc2ccn(C)n2)c1`, the EC50 on Hexokinase-4 [16] amounted to 0.2 µM.

With `COC[C@H](C)Oc1cc(/C=C/c2c(F)cccc2F)cc(C(=O)Nc2ccn(C)n2)c1`, the EC50 on Hexokinase-4 [16] amounted to 0.161 µM.

In the case of `COC[C@H](C)Oc1cc(/C=C/c2cc(F)cc(F)c2F)cc(C(=O)Nc2ccn(C)n2)c1`, a half-maximal response on Hexokinase-4 [16] (EC50) required 0.848 µM.

As for `COC[C@H](C)Oc1cc(/C=C/c2ccccc2OC)cc(C(=O)Nc2ccn(C)n2)c1`, on Hexokinase-4 [16], the EC50 was 0.115 µM.

On Hexokinase-4 [16], `COC[C@H](C)Oc1cc(/C=C/c2cccc(C)n2)cc(C(=O)Nc2ccn(C)n2)c1` had an EC50 of 0.132 µM.

Consider `COC[C@H](C)Oc1cc(CCc2ccc(F)cc2)cc(C(=O)Nc2ccn(C)n2)c1`, for which the EC50 at Hexokinase-4 [16] was 0.216 µM.

Regarding `COC[C@H](C)Oc1cc(CCc2ccc(F)cc2F)cc(C(=O)Nc2ccn(C)n2)c1`, on Hexokinase-4 [16], the EC50 worked out at 0.184 µM.

Compound `COC[C@H](C)Oc1cc(CCc2c(F)cccc2F)cc(C(=O)Nc2ccn(C)n2)c1` came in with an EC50 at Hexokinase-4 [16] of 0.131 µM.

Consider `COC[C@H](C)Oc1cc(CCc2cc(F)cc(F)c2F)cc(C(=O)Nc2ccn(C)n2)c1`, for which a half-maximal response at Hexokinase-4 [16] (EC50) required 0.855 µM.

As for `COC[C@H](C)Oc1cc(/C=C/c2ccc([N+](=O)[O-])cc2)cc(C(=O)Nc2ccc(C(=O)O)cn2)c1`, on Hexokinase-4 [16], the EC50 was 0.284 µM.

Turning to `COC[C@H](C)Oc1cc(/C=C/c2cc(F)cc(F)c2F)cc(C(=O)Nc2ccc(C(=O)O)cn2)c1`, the EC50 at Hexokinase-4 [16] was 0.778 µM.

For the compound `CN(C)C(=N)NC(=N)N` [METFORMIN], the Activity in the series with Mus musculus [18] is 29.9%.
